These results are taken from ChEMBL document CHEMBL4033777, “Next-Generation Hypoxic Cell Radiosensitizers: Nitroimidazole Alkylsulfonamides” (J Med Chem, 2018).

Series [1] concerns HCT-116. Put plainly: Hypoxia radiosensitization activity in human HCT116 cells assessed as survival ratio by measuring ratio of cell survival with radiation in absence to presence of compound at 0.52 mM preincubated for 1 hr followed by 6 to 29 Gy irradiation measured after 10 days by methylene blue staining-based cell counting method. Format: functional.
Series [2] relates to HCT-116. Put plainly: Hypoxia radiosensitization activity in human HCT116 cells assessed as survival ratio by measuring ratio of cell survival with radiation in absence to presence of compound at 0.52 mM preincubated for 1 hr followed by 6 to 29 Gy irradiation measured after 10 days by methylene blue staining-based cell counting method relative to misonidazole. Format: functional.

Series [3] relates to HCT-116. In words: Cytotoxicity against human HCT116 cells at anoxic IC50 incubated for 1 hr at 21 degC by clonogenic survival assay. The note with it: hct-116, 1 h.
A short description of series [4]: Solubility of the compound in alphaMEM containing 5% FCS and 1% DMSO by HPLC analysis. Format: physicochemical. Summed up: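 Saturated drug solutions were incubated at 37 °C in αMEM with 5% FCS and 1% DMSO. Dissolved drug was quantified by HPLC.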
For series [5], the system named is HCT-116. Put plainly: Cytotoxicity against human HCT116 cells incubated for 4 hrs under anaerobic condition measured after 5 days by sulforhodamine B assay. Format: functional, cell-based. In a few lines: (§1)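 STR-authenticated, mycoplasma-free HCT116 cells in αMEM + 5% FCS were seeded at 700 cells/well and allowed 2 h to attach. Drug was added from DMSO stocks (<1% DMSO) in serial 3-fold dilutions for 4 h, oxic or anoxic (Pd-catalyst anaerobic chamber, medium pre-equilibrated ≥3 days). After washing, cells regrew for 5 days before SRB staining and IC50 determination.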
(Sulforhodamine B stains cellular protein and so reports cell mass.)

Series [6] deals with HCT-116. Put plainly: Hypoxic cytotoxicity ratio of IC50 for human HCT116 cells under oxic condition to IC50 for human HCT116 cells under anoxic condition. Summed up:
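HCT116 cells, 700 per well and attached 2 h, got a 4 h exposure to 3-fold serial dilutions (<1% DMSO) under air or in a Pd-catalyst anaerobic chamber with pre-equilibrated medium. Cells were washed, regrown 5 days, and stained with sulforhodamine B to give IC50. HCR = oxic IC50 / anoxic IC50.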

For series [7], the system named is HCT-116. Put plainly: Hypoxia radiosensitization activity in human HCT116 cells assessed as survival ratio by measuring ratio of cell survival with 15 Gy radiation in absence to presence of compound at anoxic IC50 preincubated for 1 hr followed by 15 Gy irradiation measured after 10 days by methylene blue staining-based cell counting method. Format: functional. In a few lines: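 Anoxic HCT116 cells were seeded at 10^5/well and treated at the anoxic IC50 concentration for 1 h at room temperature. They were irradiated with 15 Gy (60Co, ~2 Gy/min) in a sealed steel box, then plated clonogenically. Colonies of >50 cells were counted […]. SR15 = survival with radiation / survival with drug + radiation.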

Series [8] concerns HCT-116. Put plainly: Hypoxia radiosensitization activity in human HCT116 cells assessed as sensitizer enhancement ratio by measuring ratio of radiation dose for 1% survival in absence to presence of compound at 4.39 mM preincubated for 1 hr followed by irradiation measured after 10 days by methylene blue staining-based cell counting method. Format: functional.
For series [9], the system named is HCT-116. Put plainly: Hypoxia radiosensitization activity in human HCT116 cells assessed as sensitizer enhancement ratio by measuring ratio of radiation dose for 1% survival in absence to presence of compound at 4.39 mM preincubated for 1 hr followed by irradiation measured after 10 days by methylene blue staining-based cell counting method relative to misonidazole. Format: functional.

The subject of series [10] is HCT-116. Put plainly: Hypoxia radiosensitization activity in human HCT116 cells assessed as survival ratio by measuring ratio of cell survival with radiation in absence to presence of compound at 4.39 mM preincubated for 1 hr followed by 6 to 29 Gy irradiation measured after 10 days by methylene blue staining-based cell counting method. Format: functional.
Series [11] deals with HCT-116. In words: Hypoxia radiosensitization activity in human HCT116 cells assessed as survival ratio by measuring ratio of cell survival with radiation in absence to presence of compound at 4.39 mM preincubated for 1 hr followed by 6 to 29 Gy irradiation measured after 10 days by methylene blue staining-based cell counting method relative to misonidazole. Format: functional.

The nature of series [12]: Electrophilicity of the compound in pH 7 phosphate buffer assessed as one-electron reduction potential. In a few lines: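 The one-electron reduction potential was set by pulse radiolysis equilibria at pH 7.0 (2.5 mM phosphate), established within 20 µs against benzylviologen, methylviologen or triquat. ΔE came from equilibrium constants via the Nernst equation, at three concentration ratios and 22 ± 2 °C.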

The test system of series [13] is HCT-116. Put plainly: Hypoxia radiosensitization activity in human HCT116 cells assessed as sensitizer enhancement ratio by measuring ratio of radiation dose for 1% survival in absence to presence of compound at 0.81 mM preincubated for 1 hr followed by irradiation measured after 10 days by methylene blue staining-based cell counting method. Format: functional.

For series [14], the system named is HCT-116. Put plainly: Hypoxia radiosensitization activity in human HCT116 cells assessed as sensitizer enhancement ratio by measuring ratio of radiation dose for 1% survival in absence to presence of compound at 0.81 mM preincubated for 1 hr followed by irradiation measured after 10 days by methylene blue staining-based cell counting method relative to misonidazole. Format: functional.

Series [15] concerns HCT-116. In words: Hypoxia radiosensitization activity in human HCT116 cells assessed as survival ratio by measuring ratio of cell survival with radiation in absence to presence of compound at 0.81 mM preincubated for 1 hr followed by 6 to 29 Gy irradiation measured after 10 days by methylene blue staining-based cell counting method. Format: functional.
Series [16] has as its system HCT-116. Put plainly: Hypoxia radiosensitization activity in human HCT116 cells assessed as survival ratio by measuring ratio of cell survival with radiation in absence to presence of compound at 0.81 mM preincubated for 1 hr followed by 6 to 29 Gy irradiation measured after 10 days by methylene blue staining-based cell counting method relative to misonidazole. Format: functional.

Series [17] has as its system HCT-116. In words: Cytotoxicity against human HCT116 cells incubated for 4 hrs under aerobic condition measured after 5 days by sulforhodamine B assay. Format: cell-based. Summed up:
as §1

pIC50: −log10 of the molar value. Converted amounts (≈) assume the structure as drawn.

`COCCNS(=O)(=O)Cn1cnc([N+](=O)[O-])c1`: the Ratio in the series on HCT-116 [1] was 1.3. Further, in the series on HCT-116 [2], the “fold change (FC)” value turned out to be 0.44. Besides, in the series on HCT-116 [3], the Activity entry is “Non-Toxic”.
For orientation: solubility means how much of the substance goes into solution per volume. Broadly, the pIC50 is the negative decadic logarithm of the IC50, by convention in mol/L. The low end stands for a high IC50, the high end for a low IC50. `COCCNS(=O)(=O)CCn1cncc1[N+](=O)[O-]` registered a solubility in [4] of 24.4 mM (≈ 6.79 mg/mL). The pIC50 in the series on HCT-116 [5] was 2.36. For the same compound, in the series with HCT-116 [6], the “Ratio IC50” value is recorded as 2.5. In addition, the Ratio was 122 in the series on HCT-116 [7], 1.56 in the series with HCT-116 [8] and 26 in the series on HCT-116 [10]. Also, the “fold change (FC)” value is on record as 1.08 in the series on HCT-116 [9] and 2.23 in the series on HCT-116 [11]. The Activity was -450 mV in [12] and “Non-Toxic” with HCT-116 [3].
Compound `O=[N+]([O-])c1nccn1CCS(=O)(=O)NCCO` yielded a solubility in series [4] of 75.3 mM (≈ 19.9 mg/mL). Also, the pIC50 is 3.10 in the series on HCT-116 [5] and 2.32 to 3.42 with HCT-116 [17]. Besides, the “Ratio IC50” value in the series with HCT-116 [6] came out at 8. Besides, the values for the Ratio in the series on HCT-116 [7], with HCT-116 [13] and in the series with HCT-116 [15] were 12, 1.27 and 4.2, respectively. The results for the “fold change (FC)” value in the series with HCT-116 [14] and in the series on HCT-116 [16] were 0.92 and 0.54, respectively. The Activity in series [12] was -391 mV; with HCT-116 [3], “Non-Toxic”.
